A selection: hits, their analogues and other compounds. The true share with any hit is near 2.3%.
ABCB1 inh – ABCB1 efflux pump inhibitors, primary screen, cell-based, multiplex, flow cytometry, ABCG2 counter-screen. 0.067% of 190,000 active. CCRF-Adr cells, JC-1 efflux. inhibition, % at 6.6 µM. ATP-dependent translocase ABCB1 (Homo sapiens), P08183; in the data active means inhibition above about 40%;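 further: 0% = vehicle and 100% = reference inhibitor; higher value means more JC-1 retained so stronger ABCB1 efflux block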
Target sequence (P08183 whole entry, looked up): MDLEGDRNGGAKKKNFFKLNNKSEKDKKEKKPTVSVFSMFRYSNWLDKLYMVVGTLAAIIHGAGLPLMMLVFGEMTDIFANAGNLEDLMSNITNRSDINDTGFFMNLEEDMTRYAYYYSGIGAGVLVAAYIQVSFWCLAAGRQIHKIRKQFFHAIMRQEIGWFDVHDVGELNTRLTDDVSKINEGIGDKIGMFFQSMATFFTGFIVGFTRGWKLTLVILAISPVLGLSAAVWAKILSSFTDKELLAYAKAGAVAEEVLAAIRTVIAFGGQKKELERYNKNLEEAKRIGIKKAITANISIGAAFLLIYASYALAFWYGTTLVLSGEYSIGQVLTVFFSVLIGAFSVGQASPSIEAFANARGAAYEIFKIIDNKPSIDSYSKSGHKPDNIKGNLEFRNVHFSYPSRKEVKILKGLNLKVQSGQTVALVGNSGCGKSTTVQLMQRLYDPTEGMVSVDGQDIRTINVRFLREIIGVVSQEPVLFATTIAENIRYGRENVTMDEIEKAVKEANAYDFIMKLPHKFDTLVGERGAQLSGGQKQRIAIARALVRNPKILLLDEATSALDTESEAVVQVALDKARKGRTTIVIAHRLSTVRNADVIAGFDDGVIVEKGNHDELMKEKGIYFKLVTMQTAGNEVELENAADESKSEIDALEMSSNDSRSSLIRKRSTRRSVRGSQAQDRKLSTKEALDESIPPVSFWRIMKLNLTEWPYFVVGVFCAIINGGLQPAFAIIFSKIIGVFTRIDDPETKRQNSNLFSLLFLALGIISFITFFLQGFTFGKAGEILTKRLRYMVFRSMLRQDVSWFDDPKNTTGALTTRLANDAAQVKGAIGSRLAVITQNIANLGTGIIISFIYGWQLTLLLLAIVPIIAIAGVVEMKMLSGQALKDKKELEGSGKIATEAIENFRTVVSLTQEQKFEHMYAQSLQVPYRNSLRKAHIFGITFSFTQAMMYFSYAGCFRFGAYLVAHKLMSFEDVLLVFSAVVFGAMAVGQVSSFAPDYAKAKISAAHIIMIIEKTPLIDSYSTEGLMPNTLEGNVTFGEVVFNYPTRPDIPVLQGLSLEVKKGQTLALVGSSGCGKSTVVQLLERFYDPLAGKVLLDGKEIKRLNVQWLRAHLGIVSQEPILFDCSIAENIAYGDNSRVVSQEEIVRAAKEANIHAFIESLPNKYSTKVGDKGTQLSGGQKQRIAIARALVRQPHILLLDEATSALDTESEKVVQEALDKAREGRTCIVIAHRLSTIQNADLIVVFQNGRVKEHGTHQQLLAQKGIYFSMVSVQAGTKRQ
MEKK3 PB1 HTS – modulators of MEKK3-MEK5 PB1 binding, primary screen, biochemical, wildtype MEKK3, multiplex bead flow cytometry, Alexa488-MEK5. Mitogen-activated protein kinase kinase kinase 3 (Homo sapiens), Q99759. bead-based flow cytometry, Alexa488-MEK5 binding to MEKK3; actives lie on both sides; 0 = blocked by unlabeled MEK5, 100 = vehicle. binding response (% of control), % at 10 µM. 1.4% of 290,000 active;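 active means binding response more than 3 SD above or below the average of its plate-row segment, actives on both sides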;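 further: Alexa488 bead fluorescence after subtracting the streptavidin-only scavenger bead signal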
ABCG2 inh – ABCG2 efflux pump inhibitors, primary screen, multiplex with ABCB1, IgMXP3 cells, flow cytometry | Broad substrate specificity ATP-binding cassette transporter ABCG2 (Homo sapiens), Q9UNQ0 | JC-1 efflux | inhibition, % at 6.6 µM | 0.1% of 190,000 active | AID 1325, 2008;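 active means inhibition above 80%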;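 further: 0% = DMSO and 100% = nicardipine control wells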
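Read-out basis: Efflux inhibition in percent versus controls | Test system: ABCG2 IgMXP3 and barcoded ABCB1 CCRF-Adr cell mix | Quantity: 3 million cells/mL in well | Schedule: 10 min at 25 °C | Control set: Nicardipine as high control, DMSO as low control | Reagent: JC-1 as fluorescent efflux pump substrate | Signal: Flow cytometry of retained JC-1 fluorescence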
MEKK2mut PB1 HTS – MEK5 binding signal on mutant MEKK2 PB1, primary screen, biochemical, multiplex bead flow cytometry, Alexa488-MEK5 | AID 1530, 2009 | percent response, % at 10 µM | Alexa488-MEK5 binding to MEKK2 mutant | 0.35% of 290,000 active; in the data active means percent response above about 24%, passing the limit was not always enough
MEKK2 WT-MEK5 – modulators of MEK5 binding to wildtype MEKK2, primary screen, biochemical, multiplex bead flow cytometry, Alexa488-MEK5. Mitogen-activated protein kinase kinase kinase 2 (Homo sapiens), Q9Y2U5. Alexa488-MEK5 binding to MEKK2 WT; actives lie on both sides. binding response (% of control), % at 10 µM. 1.1% of 290,000 active; in the data active means binding response below about 67% or above about 130%
MEKK2wt confirm – modulators of MEK5 binding to wildtype MEKK2, confirmation, biochemical, single concentration, multiplex bead flow cytometry | shares compounds with MEKK3 PB1 HTS | Alexa488-MEK5 binding to MEKK2 WT; actives lie on both sides | binding response (% of control), % at 10 µM | 2.4% of 5,900 active | AID 1892, 2009; in the data active means binding response below about 16% or above about 210%; inactive means in between
MEKK2mut confirm – mutant MEKK2 PB1-MEK5 binding signal retest – biochemical, single concentration, multiplex bead flow cytometry, confirmation; shares compounds with MEKK3 PB1 HTS; Alexa488-MEK5 binding to MEKK2 mutant; 2% of 5,900 active; percent response, % at 10 µM; in the data active means percent response mostly above about 71%, no sharp cut-off; inactive means mostly below about 38%;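 further: higher means compound restores mutant binding toward wildtype level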
MEKK3-MEK5 inh – MEKK3 wild-type PB1 binding to MEK5, inhibitors, confirmation, biochemical, bead multiplex flow cytometry, single concentration, wildtype; Alexa488-MEK5 binding to MEKK3; active compounds read low; shares compounds with MEKK3 PB1 HTS; AID 1894, 2009; binding response (% of control), % at 10 µM; 1.8% of 5,900 active;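 active means binding response below 72% of control, or above a set upper limit, though filed actives all read lower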;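 further: 100% = DMSO only wells and 0% = binding blocked by excess unlabeled MEK5; lower values mean stronger disruption of MEK5 binding to MEKK3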
Numbers without * were called inactive; [ ] = another dose, or the depositor's remark.

NS(=O)(=O)c1ccc(CCNC(=O)C2CCN(S(=O)(=O)c3ccc(Br)s3)CC2)cc1 was read as ABCB1 inh -0.6, MEKK3 PB1 HTS 2.0*[inhibitor], ABCG2 inh 9.6, MEKK2mut PB1 HTS -46.0, MEKK2 WT-MEK5 3.0*[inhibitor], MEKK2wt confirm 104.0, MEKK2mut confirm 4.0 and MEKK3-MEK5 inh 103.0.
Screening Cc1ccccc1CCN(C(=O)Cn1nnc2ccccc21)C(C(=O)NC(C)(C)C)c1ccsc1 (configuration not stated) returned ABCB1 inh 1.1, MEKK3 PB1 HTS 76.0*[inhibitor], ABCG2 inh 1.2, MEKK2mut PB1 HTS -14.0, MEKK2 WT-MEK5 81.0, MEKK2wt confirm 100.0, MEKK2mut confirm 2.0 and MEKK3-MEK5 inh 99.0.
Screening COc1ccc(NC(=O)CSc2cn[nH]n2)cc1OC returned MEKK3 PB1 HTS 103.0, MEKK2mut PB1 HTS 5.0 and MEKK2 WT-MEK5 100.0.
Screening O=C(OCc1c(F)cccc1Cl)c1cnc2ccccc2n1 returned MEKK3 PB1 HTS 102.0, MEKK2mut PB1 HTS -1.0 and MEKK2 WT-MEK5 100.0.
Screening Cc1nc2ccc(C(=O)N3CCN(Cc4ccccc4)CC3)cc2[nH]1 returned MEKK3 PB1 HTS 98.0, MEKK2mut PB1 HTS -2.0 and MEKK2 WT-MEK5 96.0.
Cc1ccc(NC(=O)Cn2ccc(=O)[nH]c2=O)cc1 was read as MEKK3 PB1 HTS 102.0, MEKK2mut PB1 HTS -1.0 and MEKK2 WT-MEK5 100.0.
Screening CCOC(=O)C1=C(CN2CCN(C(=O)c3ccco3)CC2)NC(=O)NC1c1ccc(F)cc1 (configuration not stated) returned MEKK3 PB1 HTS 102.0, MEKK2mut PB1 HTS 4.0 and MEKK2 WT-MEK5 103.0.
Screening CCOc1ccc(C2NCCc3cc(OC)c(OC)cc32)cc1OC (configuration not stated) returned MEKK3 PB1 HTS 103.0, MEKK2mut PB1 HTS 1.0 and MEKK2 WT-MEK5 104.0.
`CCNC(=O)NC(=O)C(C)OC(=O)CCS(=O)(=O)c1ccc(C)cc1` (configuration not stated) gave ABCB1 inh -0.7, MEKK3 PB1 HTS 97.0, ABCG2 inh -1.4, MEKK2mut PB1 HTS -13.0 and MEKK2 WT-MEK5 94.0.
For CCC(CC)C(=O)Nc1cc(C(=O)OC)ccc1C(=O)OC the results were ABCB1 inh 2.2, MEKK3 PB1 HTS 194.0*, ABCG2 inh 30.8, MEKK2mut PB1 HTS 1.0, MEKK2 WT-MEK5 113.0, MEKK2wt confirm 97.0, MEKK2mut confirm -1.0 and MEKK3-MEK5 inh 105.0.
Screening Cc1cc(-c2ccccc2)c2c(n1)sc1c(O)cc(=O)[nH]c12 returned MEKK3 PB1 HTS 93.0, MEKK2mut PB1 HTS -5.0 and MEKK2 WT-MEK5 95.0.
`COc1cc(/C=C2\SC(=S)N(CC(=O)Nc3ccc(O)cc3)C2=O)cc(OC)c1OC` gave ABCB1 inh -0.7, MEKK3 PB1 HTS 67.0*[inhibitor], ABCG2 inh -2.2, MEKK2mut PB1 HTS 90.0*, MEKK2 WT-MEK5 51.0, MEKK2wt confirm 87.0, MEKK2mut confirm -12.0 and MEKK3-MEK5 inh 97.0.
Screening CN1C(=O)C(CC(=O)N2CCN(C(c3ccccc3)c3ccccc3)CC2)N(C)C1=O (configuration not stated) returned ABCB1 inh 0.9, MEKK3 PB1 HTS 1.0*[inhibitor], ABCG2 inh 4.0, MEKK2mut PB1 HTS -17.0, MEKK2 WT-MEK5 1.0*[inhibitor], MEKK2wt confirm 105.0, MEKK2mut confirm 2.0 and MEKK3-MEK5 inh 102.0.
Screening Cc1cccc(C(=O)N2CCc3cc(-c4nc(NC(=O)CN5CCCC5)sc4C)ccc32)c1 returned MEKK3 PB1 HTS 102.0, MEKK2mut PB1 HTS 3.0 and MEKK2 WT-MEK5 106.0.
Screening Cc1ccc(NC(=O)CCNS(=O)(=O)c2ccc3[nH]c(=O)oc3c2)cc1F returned MEKK3 PB1 HTS 102.0, MEKK2mut PB1 HTS 5.0 and MEKK2 WT-MEK5 103.0.
`Cc1nc(C)n(C(C)CNC(=O)c2ccco2)n1` (configuration not stated) gave MEKK3 PB1 HTS 100.0, MEKK2mut PB1 HTS 5.0 and MEKK2 WT-MEK5 107.0.
`CCOc1ccc(Nc2nc(NCC3CCCO3)c3ccccc3n2)cc1` (configuration not stated) gave ABCB1 inh 9.2, MEKK3 PB1 HTS 103.0, ABCG2 inh 18.1, MEKK2mut PB1 HTS -8.0, MEKK2 WT-MEK5 166.0*, MEKK2wt confirm 170.0, MEKK2mut confirm 14.0 and MEKK3-MEK5 inh 100.0.
For CC(C)C[C@@H](C(=O)NC1CCN(Cc2ccccc2)CC1)N1C(=O)N2CCc3c([nH]c4ccccc34)[C@@]2(C)C1=O the results were MEKK3 PB1 HTS 108.0, MEKK2mut PB1 HTS 20.0, MEKK2 WT-MEK5 142.0*, MEKK2wt confirm 135.0, MEKK2mut confirm 26.0 and MEKK3-MEK5 inh 109.0.
Screening Cc1cccc(N2CC(C(=O)Nc3nnc(SCC(=O)N4CCOCC4)s3)CC2=O)c1 (configuration not stated) returned MEKK3 PB1 HTS 101.0, MEKK2mut PB1 HTS 5.0 and MEKK2 WT-MEK5 102.0.
For CCOc1cc(CNCc2ccncc2)cc(Br)c1OCc1ccc(F)cc1 the results were ABCB1 inh 1.6, MEKK3 PB1 HTS 108.0, ABCG2 inh 13.9, MEKK2mut PB1 HTS 22.0, MEKK2 WT-MEK5 142.0*, MEKK2wt confirm 128.0, MEKK2mut confirm 22.0 and MEKK3-MEK5 inh 112.0.
For COc1ccc2cnnc(SCC(=O)Nc3ccc(C(C)=O)cc3)c2c1OC the results were ABCB1 inh 0.0, MEKK3 PB1 HTS 99.0, ABCG2 inh 0.8, MEKK2mut PB1 HTS -2.0 and MEKK2 WT-MEK5 97.0.
`O=C(CNC(=O)c1ccc(Br)o1)NC1CCCCC1` gave MEKK3 PB1 HTS 102.0, MEKK2mut PB1 HTS 4.0 and MEKK2 WT-MEK5 102.0.
Screening CC(/C=C/c1ccccc1)=N/NC(=O)C(O)c1ccccc1 (configuration not stated) returned ABCB1 inh -0.6, MEKK3 PB1 HTS 156.0*, ABCG2 inh -0.5, MEKK2mut PB1 HTS 1.0, MEKK2 WT-MEK5 112.0, MEKK2wt confirm 101.0, MEKK2mut confirm 1.0 and MEKK3-MEK5 inh 101.0.

Source: PubChem (NMMLSC)
